From ChEMBL document CHEMBL2010670, “Discovery of a clinical stage multi-kinase inhibitor sodium (E)-2-{2-methoxy-5-[(2',4',6'-trimethoxystyrylsulfonyl)methyl]phenylamino}acetate (ON 01910.Na): synthesis, structure-activity relationship, and biological activity” (J Med Chem, 2011)

Experiments:
Format in all cases: functional, cell-based
[1] = tested on: K562; experiment: Cytotoxicity against human K562 cells after 96 hrs by trypan blue exclusion assay; conditions: Homo sapiens, K562, 96 h
In short: (§1)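 Cells grown in DMEM or RPMI with 10% FBS and penicillin-streptomycin, seeded at 1.0 × 10⁵ cells/mL/well in 6-well dishes. Compound added at a range of concentrations 24 h after seeding. Viable cells counted by trypan blue exclusion from duplicate wells after 96 h of exposure; dose-response end point.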

[2] = tested on: DU-145; experiment: Cytotoxicity against human DU145 cells after 96 hrs by trypan blue exclusion assay; conditions: Homo sapiens, DU-145, 96 h; in short: as §1
[3] = Cytotoxicity against human MES-SA cells assessed as cell viability after 96 hrs by trypan blue exclusion; in short: as §1
[4] = Cytotoxicity against multidrug-resistant human MES-SA/Dx5 cells assessed as cell viability after 96 hrs by trypan blue exclusion; conditions: MES-SA/Dx5, 96 h
In short: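 Cells grown in DMEM or RPMI with 10% FBS and 1 unit/mL penicillin-streptomycin, seeded at 1.0 × 10⁵ cells/mL/well in 6-well dishes; compound added 24 h later at various concentrations. After 96 h of treatment, viable cells counted by trypan blue exclusion in duplicate wells; dose-response end point.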

| SMILES | IC50 [1] | IC50 [2] | IC50 [3] | IC50 [4] |
| --- | --- | --- | --- | --- |
| COc1ccc(CS(=O)(=O)/C=C/c2c(OC)cc(O)cc2OC)cc1N | 300 nM | 200 nM |  |  |
| COc1ccc(CS(=O)(=O)/C=C/c2c(OC)cc(OC)cc2OC)c(N)c1 | 25 nM | 25 nM |  |  |
| COC(=O)C(C)(C)Nc1cc(CS(=O)(=O)/C=C/c2c(OC)cc(OC)cc2OC)ccc1OC | 800 nM | 2500 nM |  |  |
| COc1cc(OC)c(/C=C/S(=O)(=O)Cc2ccc(OC)c(NC(C(=O)O)C(F)(F)F)c2)c(OC)c1 (centres undefined) | 75 nM | 20 nM |  |  |
| COc1cc(OC)c(/C=C/SCc2ccc(OC)c([N+](=O)[O-])c2)c(OC)c1 | 5000 nM | 5000 nM |  |  |
| COc1ccc(CS(=O)(=O)/C=C/c2cc(OC)c(OC)cc2OC)cc1N | 250 nM | 250 nM |  |  |
| COC(=O)C(F)(F)Nc1cc(CS(=O)(=O)/C=C/c2c(OC)cc(OC)cc2OC)ccc1OC | 250 nM | 250 nM |  |  |
| COc1ccc(CS(=O)(=O)/C=C/c2c(OC)cccc2OC)c(N)c1 | 750 nM | 750 nM |  |  |
| COc1ccc(/C=C/S(=O)(=O)Cc2ccc(OC)c(N)c2)c(OC)c1 | 500 nM | 500 nM |  |  |
| COc1cc(OC)c(/C=C/S(=O)(=O)Cc2ccc(Br)c([N+](=O)[O-])c2)c(OC)c1 | 25000 nM | 25000 nM |  |  |
| COC(=O)C(Nc1cc(CS(=O)(=O)/C=C/c2c(OC)cc(OC)cc2OC)ccc1OC)c1ccc(Br)cc1 (centres undefined) | 200 nM | 300 nM |  |  |
| COC(=O)[C@H](C)Nc1cc(CS(=O)(=O)/C=C/c2c(OC)cc(OC)cc2OC)ccc1OC | 200 nM | 750 nM |  |  |
| COC(=O)C(Nc1cc(CS(=O)(=O)/C=C/c2c(OC)cc(OC)cc2OC)ccc1OC)c1ccc(F)cc1 (centres undefined) | 800 nM | 300 nM |  |  |
| COc1cc(OC)c(/C=C/S(=O)(=O)Cc2cc(N)ccc2OC)c(OC)c1 | 7500 nM | 7500 nM |  |  |
| COc1cc(OC)c(/C=C/S(=O)(=O)Cc2ccc(Br)c(N)c2)c(OC)c1 | 750 nM | 750 nM |  |  |
| COc1ccc(CS(=O)(=O)/C=C/c2cc(OC)c(OC)c(OC)c2)cc1N | 250 nM | 3000 nM |  |  |
| COc1cc(OC)c(/C=C/S(=O)(=O)Cc2ccc(OC)c([N+](=O)[O-])c2)c(OC)c1 | 2500 nM | 2500 nM |  |  |
| COc1ccc(CS(=O)(=O)/C=C/c2c(OC)cccc2OC)cc1[N+](=O)[O-] | 20000 nM | 20000 nM |  |  |
| COc1cc(OC)c(/C=C/S(=O)(=O)Cc2ccc(OC)cc2[N+](=O)[O-])c(OC)c1 | 20000 nM | 20000 nM |  |  |

| SMILES | IC50 [1] | IC50 [2] | IC50 [3] | IC50 [4] |
| --- | --- | --- | --- | --- |
| COc1cc(OC)c(/C=C/S(=O)(=O)Cc2ccc(OC)c(NC(F)(F)C(=O)O)c2)c(OC)c1 | 150 nM | 150 nM |  |  |
| COc1cc(OC)c(/C=C/S(=O)(=O)Cc2ccc(OC)c(N[C@@H](C)C(=O)O)c2)c(OC)c1 | 15 nM | 25 nM |  |  |
| COc1cc(OC)c(/C=C/SCc2ccc(OC)c(N)c2)c(OC)c1 | 30 nM | 50 nM |  |  |
| COc1cc(OC)c(/C=C/S(=O)(=O)Cc2ccc(F)c([N+](=O)[O-])c2)c(OC)c1 | 25000 nM | 25000 nM |  |  |
| COc1cc(OC)c(/C=C/S(=O)(=O)Cc2ccc(OC)c(NC(C(=O)O)c3ccc(F)cc3)c2)c(OC)c1 (centres undefined) | 80 nM | 150 nM |  |  |
| COC(=O)C(Nc1cc(CS(=O)(=O)/C=C/c2c(OC)cc(OC)cc2OC)ccc1OC)c1ccccc1 (centres undefined) | 30 nM | 75 nM |  |  |
| COc1ccc(OC)c(/C=C/S(=O)(=O)Cc2ccc(OC)c(N)c2)c1 | 750 nM | 750 nM |  |  |
| COC(=O)CCNc1cc(CS(=O)(=O)/C=C/c2c(OC)cc(OC)cc2OC)ccc1OC | 1000 nM | 1500 nM |  |  |
| COc1cc(OC)c(/C=C/S(=O)(=O)Cc2ccc(Cl)c(N)c2)c(OC)c1 | 10 nM | 10 nM |  |  |
| COc1ccc(/C=C/S(=O)(=O)Cc2ccc(OC)c([N+](=O)[O-])c2)cc1 | 25000 nM | 25000 nM |  |  |
| COc1cc(OC)c(/C=C/S(=O)(=O)Cc2ccc(OC)c(NC(C)(C)C(=O)O)c2)c(OC)c1 | 7.5 nM | 150 nM |  |  |
| COc1ccc(CS(=O)(=O)/C=C/c2c(OC)cccc2OC)c([N+](=O)[O-])c1 | 50000 nM | 50000 nM |  |  |
| COc1ccccc1/C=C/S(=O)(=O)Cc1ccc(OC)c([N+](=O)[O-])c1 | 20000 nM | 20000 nM |  |  |
| CC(=O)O[C@H]1C(=O)[C@@]2(C)[C@H]([C@H](OC(=O)c3ccccc3)[C@]3(O)C[C@H](OC(=O)[C@H](O)[C@@H](NC(=O)c4ccccc4)c4ccccc4)C(C)=C1C3(C)C)[C@]1(OC(C)=O)CO[C@@H]1C[C@@H]2O [PACLITAXEL] |  |  | 4 nM | 750 nM |
| COc1cc(OC)c(/C=C/S(=O)(=O)Cc2ccc(Cl)cc2N)c(OC)c1 | 2500 nM | 2500 nM |  |  |
| COc1ccc(CS(=O)(=O)/C=C/c2c(OC)cc(OCCCC(=O)O)cc2OC)cc1N | 20000 nM | 25000 nM |  |  |
| COc1ccc(CS(=O)(=O)/C=C/c2ccccc2OC)cc1N | 7500 nM | 7500 nM |  |  |
| COC(=O)C(Nc1cc(CS(=O)(=O)/C=C/c2c(OC)cc(OC)cc2OC)ccc1OC)c1ccc(OC)cc1 (centres undefined) | 150 nM | 250 nM |  |  |
| COC(=O)CNc1cc(CS(=O)(=O)/C=C/c2c(OC)cc(OC)cc2OC)ccc1OC | 100 nM | 100 nM |  |  |

| SMILES | IC50 [1] | IC50 [2] | IC50 [3] | IC50 [4] |
| --- | --- | --- | --- | --- |
| COc1ccc(N)cc1CS(=O)(=O)/C=C/c1c(OC)cccc1OC | 25000 nM | 25000 nM |  |  |
| COc1ccc(CS(=O)(=O)/C=C/c2c(OC)cc(O)cc2OC)cc1[N+](=O)[O-] | 5000 nM | 5000 nM |  |  |
| COC(=O)CNc1cc(CS(=O)(=O)/C=C/c2cc(OC)c(OC)c(OC)c2)ccc1OC | 30000 nM | 75000 nM |  |  |
| COc1cc(OC)c(/C=C/S(=O)(=O)Cc2ccc(OC)c(NCCC(=O)O)c2)c(OC)c1 | 5000 nM | 5000 nM |  |  |
| COc1ccc(C(Nc2cc(CS(=O)(=O)/C=C/c3c(OC)cc(OC)cc3OC)ccc2OC)C(=O)O)cc1 (centres undefined) | 15 nM | 100 nM |  |  |
| COc1cc(OC)c(/C=C/S(=O)(=O)Cc2ccc(OC)c(NCC(=O)O)c2)c(OC)c1 [RIGOSERTIB] | 7.5 nM | 75 nM |  |  |
| COc1cc(OC)c(/C=C/[S+]([O-])Cc2ccc(OC)c(N)c2)c(OC)c1 (centres undefined) | 20 nM | 40 nM |  |  |
| COc1cc(OC)c(/C=C/S(=O)(=O)Cc2ccc(OC)c(NC(C(=O)O)c3ccccc3)c2)c(OC)c1 (centres undefined) | 15 nM | 20 nM |  |  |
| COc1cc(OC)c(/C=C/[S+]([O-])Cc2ccc(OC)c([N+](=O)[O-])c2)c(OC)c1 (centres undefined) | 15000 nM | 15000 nM |  |  |
| COc1ccc(/C=C/S(=O)(=O)Cc2ccc(OC)c(N)c2)cc1 | 2500 nM | 2500 nM |  |  |
| COc1ccc(CS(=O)(=O)/C=C/c2c(F)cc(F)cc2F)cc1N | 800 nM | 2000 nM |  |  |
| COc1cc(OC)c(/C=C/S(=O)(=O)Cc2ccc(OC)c(NC(C(=O)O)c3ccc(Cl)cc3)c2)c(OC)c1 (centres undefined) | 250 nM | 400 nM |  |  |
| COc1cc(OC)c(/C=C/S(=O)(=O)Cc2ccc(OC)c(NC(C(=O)O)c3ccc(Br)cc3)c2)c(OC)c1 (centres undefined) | 200 nM | 300 nM |  |  |
| COC(=O)C(Nc1cc(CS(=O)(=O)/C=C/c2c(OC)cc(OC)cc2OC)ccc1OC)C(F)(F)F (centres undefined) | 250 nM | 250 nM |  |  |
| COC(=O)C(Nc1cc(CS(=O)(=O)/C=C/c2c(OC)cc(OC)cc2OC)ccc1OC)c1ccc(Cl)cc1 (centres undefined) | 200 nM | 400 nM |  |  |
| COc1ccc(CS(=O)(=O)/C=C/c2cc(F)c(F)cc2F)cc1N | 15000 nM | 5000 nM |  |  |
| COc1ccc(CS(=O)(=O)/C=C/c2cc(OC)c(OC)c(OC)c2)cc1NCC(=O)O | 3000 nM | 5000 nM |  |  |
| COc1cc(OC)c(/C=C/S(=O)(=O)Cc2ccc(F)c(N)c2)c(OC)c1 | 2500 nM | 2500 nM |  |  |
| COc1ccc(CS(=O)(=O)/C=C/c2c(OC)cccc2OC)cc1N | 50 nM | 50 nM |  |  |
